# Results from ChEMBL document CHEMBL1156144, “Biaryl ethers as novel non-nucleoside reverse transcriptase inhibitors with improved potency against key mutant viruses” (J Med Chem, 2009).
# Legend:
# Rattus norvegicus [1] = assay: AUC in Sprague-Dawley rat at 10 mg/kg, po; format: ADME, organism-based, Plasma; design: dose 10 mg/kg, route oral; conditions: in vivo
# [2] = tested on: Human immunodeficiency virus; assay: Antiviral activity against HIV with reverse transcriptase K103N mutant assessed as inhibition of viral replication; format: functional, organism-based; conditions: Human immunodeficiency virus 1
# [3] = tested on: Human immunodeficiency virus; assay: Antiviral activity against HIV with reverse transcriptase G190A mutant assessed as inhibition of viral replication; format: functional, organism-based; conditions: Human immunodeficiency virus 1
# [4] = Clearance in Beagle dog at 0.5 mg/kg, iv; format: ADME, organism-based, Canis lupus familiaris; design: dose 0.5 mg/kg, route intravenous; conditions: in vivo
# Canis familiaris [5] = assay: AUC in Beagle dog at 1 mg/kg, po; format: ADME, organism-based, Canis lupus familiaris, Plasma; design: dose 1 mg/kg, route oral; conditions: in vivo
# Rhesus monkey = assay: AUC in rhesus monkey at 5 mg/kg, po; format: ADME, organism-based, Macaca mulatta, Plasma; design: dose 5 mg/kg, route oral; conditions: in vivo
# [6] = tested on: Human immunodeficiency virus; assay: Antiviral activity against HIV with reverse transcriptase K103N/G190A double mutant assessed as inhibition of viral replication; format: functional, organism-based; conditions: Human immunodeficiency virus 1
# [7] = Half life in Beagle dog at 0.5 mg/kg, iv; format: ADME, organism-based, Canis lupus familiaris; design: dose 0.5 mg/kg, route intravenous; conditions: in vivo
# [8] = Clearance in rhesus monkey at 1 mg/kg, iv; format: ADME, organism-based, Macaca mulatta; design: dose 1 mg/kg, route intravenous; conditions: in vivo
# [9] = Inhibition of RNA-dependent DNA polymerase activity of wild type HIV reverse transcriptase assessed as BrdU incorporation by standard ECL assay; design: species or system Human immunodeficiency virus
# How it was run: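 Purified recombinant wild-type RT polymerase activity was measured using a 500-nt heteropolymeric RNA template and a biotinylated DNA primer. BrdU incorporation was detected with a ruthenylated anti-BrdU antibody by electrochemiluminescence. Ki is the geometric mean of at least two determinations, each within 25% of the mean.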
# [10] = tested on: Human immunodeficiency virus; assay: Antiviral activity against HIV with reverse transcriptase K103N/Y181C/G190A mutant assessed as inhibition of viral replication; format: functional, organism-based; conditions: Human immunodeficiency virus 1
# [11] = tested on: Human immunodeficiency virus; assay: Antiviral activity against wild type HIV H9-3B infected in human MT2 cells assessed as inhibition of viral replication measuring p24 level after 3 days in presence of 10% fetal bovine serum; format: functional; conditions: Human immunodeficiency virus 1, MT2, Serum; read-out: CIC95
# How it was run: (§1)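 Multiple-cycle spread assay in MT2 cells with wild-type H9IIIB virus. Cells were infected overnight at moi ≈ 0.01 without compound, washed, then cultured 3 days across varying compound concentrations in RPMI 1640 with 10% FBS or 50% NHS. p24 was measured in supernatants. CIC95 is the lowest concentration inhibiting replication ≥95%, as the geometric mean of ≥2 determinations.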
# [12] = tested on: Human immunodeficiency virus; assay: Antiviral activity against HIV with reverse transcriptase K103N/Y181C double mutant infected in human MT2 cells assessed as inhibition of viral replication measuring p24 level after 3 days in presence of 10% fetal bovine serum; format: functional; conditions: Human immunodeficiency virus 1, MT2, Serum, 72 h; read-out: CIC95
# How it was run: (§2)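 Multiple-cycle replication (Spread) assay in MT2 cells with H9IIIB-background mutant virus. Cells were infected overnight at moi ≈ 0.01 without compound, washed, then cultured 3 days across a range of compound concentrations in medium with 10% FBS. p24 was measured in supernatants. CIC95 is the lowest concentration inhibiting replication by ≥95%, reported as the geometric mean of ≥2 determinations.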
# [13] = Half life in Sprague-Dawley rat at 2 mg/kg, iv; format: ADME, organism-based; design: dose 2 mg/kg, route intravenous; conditions: in vivo
# [14] = tested on: Human immunodeficiency virus; assay: Antiviral activity against HIV with reverse transcriptase L100I mutant assessed as inhibition of viral replication; format: functional, organism-based; conditions: Human immunodeficiency virus 1
# [15] = Oral bioavailability in Sprague-Dawley rat at 10 mg/kg; format: ADME, organism-based; conditions: in vivo
# Canis familiaris [16] = assay: Cardiotoxicity in conscious cardiovascular dog assessed as heart rate at 10 mg/kg, iv; format: toxicity, organism-based, Canis lupus familiaris; design: dose 10 mg/kg, route intravenous; conditions: in vivo
# [17] = Half life in rhesus monkey at 1 mg/kg, iv; format: ADME, organism-based, Macaca mulatta; design: dose 1 mg/kg, route intravenous; conditions: in vivo
# [18] = tested on: Human immunodeficiency virus; assay: Antiviral activity against HIV with reverse transcriptase G190S mutant assessed as inhibition of viral replication; format: functional, organism-based; conditions: Human immunodeficiency virus 1
# [19] = Volume of distribution in rhesus monkey at 1 mg/kg, iv; format: ADME, organism-based, Macaca mulatta; design: dose 1 mg/kg, route intravenous; conditions: in vivo
# [20] = Plasma concentration in rat at 100 mg/kg, po after 24 hrs; format: ADME, organism-based; design: dose 100 mg/kg, route oral
# [21] = tested on: Human immunodeficiency virus; assay: Antiviral activity against HIV with reverse transcriptase Y188L mutant assessed as inhibition of viral replication; format: functional, organism-based; conditions: Human immunodeficiency virus 1
# [22] = Oral bioavailability in Beagle dog at 1 mg/kg; format: ADME, organism-based, Canis lupus familiaris; conditions: in vivo
# [23] = tested on: Human immunodeficiency virus; assay: Antiviral activity against HIV with reverse transcriptase K101E/G190A double mutant assessed as inhibition of viral replication; format: functional, organism-based; conditions: Human immunodeficiency virus 1
# [24] = tested on: Human immunodeficiency virus; assay: Antiviral activity against HIV with reverse transcriptase Y181C/G190A double mutant assessed as inhibition of viral replication; format: functional, organism-based; conditions: Human immunodeficiency virus 1
# [25] = tested on: Human immunodeficiency virus; assay: Antiviral activity against HIV with reverse transcriptase CNDO mutant assessed as inhibition of viral replication; format: functional, organism-based; conditions: Human immunodeficiency virus 1
# [26] = Volume of distribution in Sprague-Dawley rat at 2 mg/kg, iv; format: ADME, organism-based; design: dose 2 mg/kg, route intravenous; conditions: in vivo
# [27] = target: Human immunodeficiency virus type 1 reverse transcriptase (Human immunodeficiency virus 1, UniProt Q72547, K103N); assay: Inhibition of RNA-dependent DNA polymerase activity of recombinant HIV reverse transcriptase K103N mutant assessed as BrdU incorporation by standard ECL assay
# [28] = tested on: Human immunodeficiency virus; assay: Antiviral activity against HIV with reverse transcriptase K103N mutant infected in human MT2 cells assessed as inhibition of viral replication measuring p24 level after 3 days in presence of 10% fetal bovine serum; format: functional; conditions: Human immunodeficiency virus 1, MT2, Serum, 72 h; read-out: CIC95; how it was run: as §2
# [29] = tested on: Human immunodeficiency virus; assay: Antiviral activity against HIV with reverse transcriptase L100I/K103N double mutant assessed as inhibition of viral replication; format: functional, organism-based; conditions: Human immunodeficiency virus 1
# [30] = tested on: Human immunodeficiency virus; assay: Antiviral activity against wild type HIV H9-3B infected in human MT2 cells assessed as inhibition of viral replication measuring p24 level after 3 days in presence of 50% normal human serum; format: functional; conditions: Human immunodeficiency virus 1, H9-3B, 72 h, read-out: CIC95; how it was run: as §1
# Cytochrome P450 2D6 = Cytochrome P450 2D6 (Homo sapiens, UniProt P10635); assay: Inhibition of CYP2D6; format: ADME
# [31] = tested on: Human immunodeficiency virus; assay: Antiviral activity against HIV with reverse transcriptase V106A/G190A/F227L mutant assessed as inhibition of viral replication; format: functional, organism-based; conditions: Human immunodeficiency virus 1
# [32] = Clearance in Sprague-Dawley rat at 2 mg/kg, iv; format: ADME, organism-based; design: dose 2 mg/kg, route intravenous; conditions: in vivo
# [33] = tested on: Human immunodeficiency virus; assay: Antiviral activity against HIV with reverse transcriptase Y181C mutant assessed as inhibition of viral replication; format: functional, organism-based; conditions: Human immunodeficiency virus 1
# [34] = tested on: Human immunodeficiency virus; assay: Antiviral activity against HIV with reverse transcriptase Y181C mutant infected in human MT2 cells assessed as inhibition of viral replication measuring p24 level after 3 days in presence of 10% fetal bovine serum; format: functional; conditions: Human immunodeficiency virus 1, MT2, Serum, 72 h; read-out: CIC95; how it was run: as §2
# [35] = Oral bioavailability in rhesus monkey at 5 mg/kg; conditions: in vivo
# [36] = tested on: Human immunodeficiency virus; assay: Antiviral activity against HIV with reverse transcriptase K103N/Y181C double mutant assessed as inhibition of viral replication; format: functional, organism-based; conditions: Human immunodeficiency virus 1
# Rattus norvegicus [37] = assay: AUC in Sprague-Dawley rat at 2 mg/kg, iv; format: ADME, organism-based, Plasma; design: dose 2 mg/kg, route intravenous; conditions: in vivo
# Canis familiaris [38] = assay: Cardiotoxicity in conscious cardiovascular dog assessed as electrocardiogram at 10 mg/kg, iv; format: toxicity, organism-based, Canis lupus familiaris, Heart; design: dose 10 mg/kg, route intravenous; conditions: in vivo
# Cytochrome P450 3A4 = Cytochrome P450 3A4 (Homo sapiens, UniProt P08684); assay: Inhibition of CYP3A4; format: ADME
# [39] = tested on: Human immunodeficiency virus; assay: Antiviral activity against HIV with reverse transcriptase K103N/P225H double mutant assessed as inhibition of viral replication; format: functional, organism-based; conditions: Human immunodeficiency virus 1
# Canis familiaris [40] = assay: Cardiotoxicity in conscious cardiovascular dog assessed as mean arterial pressure at 10 mg/kg, iv; format: toxicity, organism-based, Canis lupus familiaris, Heart; design: dose 10 mg/kg, route intravenous; conditions: in vivo
# [41] = tested on: Human immunodeficiency virus; assay: Antiviral activity against HIV with reverse transcriptase MDRC4 mutant assessed as inhibition of viral replication; format: functional, organism-based; conditions: Human immunodeficiency virus 1
# [42] = Volume of distribution in Beagle dog at 0.5 mg/kg, iv; format: ADME, organism-based, Canis lupus familiaris; design: dose 0.5 mg/kg, route intravenous; conditions: in vivo
# [43] = tested on: Human immunodeficiency virus; assay: Antiviral activity against HIV with reverse transcriptase K101E/Y181C/G190A mutant assessed as inhibition of viral replication; format: functional, organism-based; conditions: Human immunodeficiency virus 1
# Chain of Cytochrome P450 3A4 (P08684 whole entry): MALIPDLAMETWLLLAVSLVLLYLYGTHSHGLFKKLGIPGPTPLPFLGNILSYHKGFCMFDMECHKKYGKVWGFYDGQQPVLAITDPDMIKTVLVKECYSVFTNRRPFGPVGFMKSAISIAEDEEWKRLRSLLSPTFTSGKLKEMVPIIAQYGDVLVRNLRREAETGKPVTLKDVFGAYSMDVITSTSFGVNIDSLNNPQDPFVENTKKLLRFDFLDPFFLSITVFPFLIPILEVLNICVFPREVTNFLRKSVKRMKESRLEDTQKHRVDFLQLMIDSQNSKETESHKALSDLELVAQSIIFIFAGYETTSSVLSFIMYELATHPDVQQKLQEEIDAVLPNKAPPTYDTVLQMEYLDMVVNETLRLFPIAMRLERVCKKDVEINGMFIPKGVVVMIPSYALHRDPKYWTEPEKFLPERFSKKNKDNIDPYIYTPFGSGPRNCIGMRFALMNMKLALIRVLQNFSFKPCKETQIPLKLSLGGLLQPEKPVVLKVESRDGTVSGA
# Chain of Cytochrome P450 2D6 (P10635 whole entry): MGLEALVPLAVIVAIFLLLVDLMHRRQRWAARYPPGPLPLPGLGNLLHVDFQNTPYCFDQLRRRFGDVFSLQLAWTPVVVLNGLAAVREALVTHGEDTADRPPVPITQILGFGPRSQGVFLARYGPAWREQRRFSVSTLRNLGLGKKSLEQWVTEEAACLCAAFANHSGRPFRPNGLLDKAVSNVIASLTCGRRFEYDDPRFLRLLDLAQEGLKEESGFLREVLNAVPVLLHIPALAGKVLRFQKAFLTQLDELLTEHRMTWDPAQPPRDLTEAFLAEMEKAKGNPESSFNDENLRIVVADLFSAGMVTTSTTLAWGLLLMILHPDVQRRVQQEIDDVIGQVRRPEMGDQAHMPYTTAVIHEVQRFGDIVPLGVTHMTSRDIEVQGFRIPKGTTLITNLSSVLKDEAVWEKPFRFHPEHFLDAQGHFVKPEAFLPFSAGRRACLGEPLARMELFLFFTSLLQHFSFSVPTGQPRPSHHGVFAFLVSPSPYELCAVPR
smiles,measurement,setting,value
N#Cc1cc(Cl)cc(Oc2cc(OCc3n[nH]c4nc(N)ccc34)cc(F)c2Cl)c1,AUC,Rattus norvegicus [1],18 µM
same,IC50,[2],3.3 nM
same,IC50,[3],2 nM
same,clearance,[4],4 mL/min/kg
same,AUC,Canis familiaris [5],6 µM
same,AUC,Rhesus monkey,1.7 µM
same,IC50,[6],9.6 nM
same,half-life,[7],7 h
same,clearance,[8],15 mL/min/kg
same,Ki,[9],0.1 nM
same,IC50,[10],84.3 nM
same,IC95,[11],8 nM
same,IC95,[12],62 nM
same,half-life,[13],4.6 h
same,IC50,[14],0.6 nM
same,bioavailability,[15],49%
same,Activity,Canis familiaris [16],Non-toxic
same,half-life,[17],4.2 h
same,IC50,[18],37.3 nM
same,Vd,[19],3.6 L/kg
same,AUC at 24 h,[20],180 µM·h
same,IC50,[21],326 nM
same,bioavailability,[22],63%
same,IC50,[23],3.4 nM
same,IC50,[24],4.3 nM
same,IC50,[25],1.1 nM
same,Vd,[26],3.5 L/kg
same,Ki,[27],0.4 nM
same,IC95,[28],18 nM
same,IC50,[29],112 nM
same,IC95,[30],69 nM
same,IC50,Cytochrome P450 2D6,47400 nM
same,IC50,[31],> 1000 nM
same,clearance,[32],10 mL/min/kg
same,IC50,[33],2.2 nM
same,IC95,[34],14 nM
same,bioavailability,[35],13%
same,IC50,[36],184 nM
same,AUC,Rattus norvegicus [37],7.4 µM
same,Activity,Canis familiaris [38],Non-toxic
same,IC50,Cytochrome P450 3A4,4400 nM
same,IC50,[39],3.3 nM
same,Activity,Canis familiaris [40],Non-toxic
same,IC50,[41],6.4 nM
same,Vd,[42],2.3 L/kg
same,IC50,[43],19.2 nM
